Test results: ChEMBL document CHEMBL1240396, “In vitro sensitivities of Plasmodium falciparum to different antimalarial drugs in Uganda” (Antimicrob Agents Chemother, 2010)

Legend:
Plasmodium falciparum [1] = assay: Antimicrobial activity against Plasmodium falciparum by ELISA; format: functional, organism-based
Procedure, shortened: (§1)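 Fresh patient isolates, taken before therapy, washed in RPMI 1640, diluted with group O erythrocytes to 0.05% parasitemia, ~2% PCV with 0.5% Albumax II. Added to dried predosed wells with seven duplicate 2-fold dilutions (CQ 15.7–1,002 nM; MDAQ 6.25–400 nM; QN 15.4–985 nM; DHA 0.13–8.5 nM; LM 0.2–12.5 nM; PQ 1.6–100 nM). Incubated 72 h, 37°C, 5% CO2, then freeze-thawed. HRP-2 ELISA (A450) compared against drug-free wells. IC50 from nonlinear regression.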

Plasmodium falciparum [2] = assay: Antimicrobial activity against chloroquine-sensitive Plasmodium falciparum D6 by ELISA; format: functional, organism-based
Procedure, shortened: (§2)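 Reference laboratory lines run as controls. Drug-predosed wells held seven duplicate 2-fold dilutions (CQ 15.7–1,002 nM; MDAQ 6.25–400 nM; QN 15.4–985 nM; DHA 0.13–8.5 nM; LM 0.2–12.5 nM; PQ 1.6–100 nM). Incubated 72 h, 37°C, 5% CO2, freeze-thawed, and HRP-2 measured by ELISA at A450 against drug-free wells. IC50 by nonlinear regression.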

Plasmodium falciparum [3] = assay: Antimicrobial activity against chloroquine-resistant Plasmodium falciparum K1 by ELISA; format: functional, organism-based; procedure, shortened: as §2
Plasmodium falciparum [4] = assay: Antimicrobial activity against Plasmodium falciparum harboring mdr1 N86Y/D1246Y/Y184F mutant gene by ELISA; format: functional, organism-based; procedure, shortened: as §1
Plasmodium falciparum [5] = assay: Antimicrobial activity against chloroquine-sensitive Plasmodium falciparum HB3 by ELISA
Plasmodium falciparum [6] = assay: Antimicrobial activity against chloroquine-resistant Plasmodium falciparum W2 by ELISA

SMILES	IC50 (Plasmodium falciparum [1]) [nM]	IC50 (Plasmodium falciparum [2]) [nM]	IC50 (Plasmodium falciparum [3]) [nM]	IC50 (Plasmodium falciparum [4]) [nM]	IC50 (Plasmodium falciparum [5]) [nM]	IC50 (Plasmodium falciparum [6]) [nM]
Clc1ccc2c(N3CCN(CCCN4CCN(c5ccnc6cc(Cl)ccc56)CC4)CC3)ccnc2c1 [PIPERAQUINE]	6.1	6.26	12.5	1.6	10.5	–
C=C[C@H]1CN2CC[C@H]1C[C@H]2[C@H](O)c1ccnc2ccc(OC)cc12 [QUININE]	94.4	107	276	15.4	236	491
CCCCN(CCCC)CC(O)c1cc(Cl)cc2c1-c1ccc(Cl)cc1/C2=C/c1ccc(Cl)cc1 (stereo not drawn) [LUMEFANTRINE]	0.51	1.82	0.31	0.19	1.41	0.45
CCNCc1cc(Nc2ccnc3cc(Cl)ccc23)ccc1O [DESETHYL AMODIAQUINE]	66.4	30.9	262	6.3	29.8	268
C[C@H]1[C@@H](O)O[C@@H]2O[C@@]3(C)CC[C@H]4[C@H](C)CC[C@@H]1[C@@]24OO3 [ARTENIMOL]	0.55	0.79	0.49	–	0.71	0.41
